From ChEMBL document CHEMBL4396922, “Identification of new aryl hydrocarbon receptor (AhR) antagonists using a zebrafish model” (Bioorg Med Chem, 2019)
The source made the active and inactive calls. The calls are words filed in the database; no cut-off is given here.

Biological target: T1, Aryl hydrocarbon receptor (Danio rerio, UniProt Q9YGV3)
T1 sequence (Q9YGV3 whole entry): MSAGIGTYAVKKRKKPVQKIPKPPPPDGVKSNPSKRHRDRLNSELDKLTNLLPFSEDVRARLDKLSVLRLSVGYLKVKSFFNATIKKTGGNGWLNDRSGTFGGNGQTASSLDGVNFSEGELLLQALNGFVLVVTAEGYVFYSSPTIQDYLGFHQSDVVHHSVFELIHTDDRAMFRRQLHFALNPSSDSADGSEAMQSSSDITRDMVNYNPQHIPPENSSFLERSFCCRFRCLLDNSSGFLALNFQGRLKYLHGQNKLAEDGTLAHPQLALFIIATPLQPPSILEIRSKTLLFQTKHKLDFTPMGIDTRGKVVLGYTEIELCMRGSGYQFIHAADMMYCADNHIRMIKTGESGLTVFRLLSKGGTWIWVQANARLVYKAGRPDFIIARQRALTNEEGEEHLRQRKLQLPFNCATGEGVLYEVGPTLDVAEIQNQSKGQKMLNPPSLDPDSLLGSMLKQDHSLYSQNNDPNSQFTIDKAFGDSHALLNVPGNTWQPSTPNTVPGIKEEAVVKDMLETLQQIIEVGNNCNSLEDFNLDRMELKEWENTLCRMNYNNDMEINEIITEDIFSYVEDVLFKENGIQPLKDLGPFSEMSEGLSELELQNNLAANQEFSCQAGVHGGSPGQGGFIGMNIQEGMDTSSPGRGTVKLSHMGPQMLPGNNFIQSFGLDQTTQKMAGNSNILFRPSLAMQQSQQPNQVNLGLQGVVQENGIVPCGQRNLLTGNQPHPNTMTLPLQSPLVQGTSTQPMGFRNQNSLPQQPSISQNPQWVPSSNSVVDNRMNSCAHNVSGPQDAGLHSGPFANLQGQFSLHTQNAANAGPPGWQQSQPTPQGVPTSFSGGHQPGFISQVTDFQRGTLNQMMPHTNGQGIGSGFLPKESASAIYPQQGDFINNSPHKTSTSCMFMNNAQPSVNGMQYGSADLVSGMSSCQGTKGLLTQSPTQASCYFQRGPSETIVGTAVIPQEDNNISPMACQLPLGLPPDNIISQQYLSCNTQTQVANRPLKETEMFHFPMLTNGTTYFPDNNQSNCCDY
Experiment: Antagonist activity at aryl hydrocarbon receptor in 30 hrs post fertilized transgenic cyp1a:EGFP zebrafish embryo assessed as receptor transcriptional activity by measuring cyp1A-mediated EGFP expression at 5 uM measured after 48 hrs by fluorescence stereomicroscopic analysis
Settings: not given
Outline: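 Screen format: 30 hpf Tg(cyp1a:nls-egfp) embryos, three per well in 200 µL E3 medium (pH 7.2) with 10 nM TCDD. Each compound was added singly at 5 µM in DMSO. Incubation 48 h, then EGFP scored by fluorescent stereomicroscopy.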

Compound | Activity
COc1ccccc1-c1cc(-c2ccc(OC(F)(F)F)cc2)no1 | Not Active
COc1ccccc1C(=O)CC(=O)c1ccc(OCc2ccccc2)cc1 | Not Active
COc1ccccc1C(=O)/C=C/c1ccc(OC(F)(F)F)cc1 | Not Active
COc1cccc(OC)c1C(=O)CC(=O)c1ccc(OC(C)C)cc1 | Not Active
COc1ccccc1-c1cc(-c2ccc(OC(F)(F)F)cc2)[nH]n1 | Not Active
COc1ccccc1C(=O)C(C)(C)C(=O)c1ccc(OC(C)C)cc1 | Not Active
COc1ccccc1-c1cc(-c2ccc(OC(C)C)cc2)no1 | Active
COc1cc(O)c(C(=O)CC(=O)c2ccc(OC(C)C)cc2)c(OC)c1 | Not Active
COc1ccccc1-c1cc(-c2ccc(OC(C)C)cc2)[nH]n1 | Not Active
COc1ccccc1-c1cc(-c2ccc(OC(C)C)cc2)ncn1 | Active

Further lines, results first:

Activity | Compound
Not Active | CC(C)Oc1ccc(C(=O)CC(=O)c2ccccc2OC(F)(F)F)cc1
Not Active | COc1ccccc1C(=O)CC(=O)c1ccccc1
Not Active | COc1ccccc1C(=O)CC(=O)c1ccc(OCC(C)C)cc1
Not Active | O=C(CC(=O)c1ccc(OC(F)(F)F)cc1)c1ccccc1
Active | COc1cccc(C(=O)CC(=O)c2ccc(OC(F)(F)F)cc2)c1
Active | COc1ccccc1C(=O)CC(=O)c1cccc(OC(F)(F)F)c1
Active | CCOc1ccc(C(=O)CC(=O)c2ccccc2OC)cc1
Not Active | COc1ccc(C(=O)CC(=O)c2ccccc2OC)cc1
Not Active | COc1ccc(C(=O)CC(=O)c2ccc(OC(F)(F)F)cc2)cc1

Biological target: T1, Aryl hydrocarbon receptor
Experiment: Antagonist activity at zebrafish AhR2 expressed in COS7 cells transfected with ARNT-1c, Cyp1a-firefly luciferase and pRL-TK Renilla luciferase plasmids assessed as inhibition of AhR transcriptional activity administered at 5 hrs post-transfection treated with TCDD at 1 hr post-compound treatment and measured for 10 sec after a 3 sec delay at 18 hrs post-TCDD challenge by dual luciferase reporter …
Assay type: cell-based
Settings: not given

Compound | IC50
Cc1ccccc1/N=N/c1ccc(NC(=O)c2ccnn2C)c(C)c1 | 98.1 nM

Test system: not listed separately
Experiment: Toxicity in 30 hrs post fertilized transgenic cyp1a:EGFP zebrafish embryo
Assay type: ADME, Danio rerio
Settings: in vivo

Compound | Activity
COc1ccccc1C(=O)/C=C/c1ccc(OC(F)(F)F)cc1 | Toxic
COc1ccccc1-c1cc(-c2ccc(OC(F)(F)F)cc2)[nH]n1 | Toxic
COc1ccccc1-c1cc(-c2ccc(OC(C)C)cc2)[nH]n1 | Toxic

Species on record: Homo sapiens
Experiment: Ex vivo expansion of human CD34-positive blood stem/progenitor cells assessed as increase in CD34+ cell population incubated for 5 weeks supplemented with fresh medium containing human recombinant thrombopoietin, stem cell factor, FLT-3 ligand and IL-3 by flow cytometry relative to control
Assay type: functional
Settings: not given
Outline: (§1)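 Human cord blood CD34⁺ progenitors, 5 x 10⁴ cells in DXF expansion medium with supplement and cytokine mix (TPO, SCF, flt-3 ligand, IL-3), treated with compound at seeding. Cultured 5 weeks at 37°C, 5% CO2, density kept at 5 x 10⁵–2 x 10⁶ cells/ml. Cells stained with anti-CD34-APC plus CD45RA- or Lin-FITC and counted by flow cytometry; vehicle 0.01% DMSO.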

Compound | fold change (FC)
COc1ccccc1C(=O)/C=C/c1ccc(OC(C)C)cc1 | > 4

Species on record: Homo sapiens
Experiment: Ex vivo expansion of human CD34-positive blood stem/progenitor cells assessed as CD34+ cell population incubated for 5 weeks supplemented with fresh medium containing human recombinant thrombopoietin, stem cell factor, FLT-3 ligand and IL-3 by flow cytometry
Assay type: functional
Settings: not given
Outline: as §1

Compound | Activity
COc1ccccc1C(=O)CC(=O)c1ccc(OC(C)C)cc1 | inactive
CCOc1ccccc1C(=O)CC(=O)c1ccc(OC(C)C)cc1 | inactive
Cc1ccccc1/N=N/c1ccc(NC(=O)c2ccnn2C)c(C)c1 | inactive
COc1ccccc1C(=O)CC(=O)c1ccc(OC(F)(F)F)cc1 | inactive
